From ChEMBL document CHEMBL4699557, “Structure activity relationship of novel antiviral nucleosides against Enterovirus A71” (Bioorg Med Chem Lett, 2020) come the findings set out here.

The subject of series [1] is Enterovirus A71. In words: microbe, parasite or virus in culture. The series is classed as functional, organism-based, Tainin/4643/98, Vero 76. The conditions noted are these: Enterovirus A; for EC50: Tainin/4643/98, Vero 76, 72 h.
Series [2] has as its system Vero 76. Briefly: (§1) Cytotoxicity against monkey Vero 76 cells by microscopic analysis. The note with it: chlorocebus sabaeus, vero 76. The series is classed as cell-based.
Series [3] has as its system Enterovirus A71. Briefly: microbe, parasite or virus in culture. In kind it is functional, organism-based. The note with it: Enterovirus A, Tainin/4643/98, Vero 76, 72 h.
For series [4], the system named is Vero 76. In words: (§2) Cytotoxicity against monkey Vero 76 cells by neutral red uptake assay. In kind it is cell-based. The note with it: chlorocebus sabaeus, vero 76.
Series [5] can be described thus: in vitro. The note with it: monkey, Vero 76 cells.
The nature of series [6]: in vitro. The conditions noted are these: monkey, Vero 76 cells. This is another data set of the same source.
Series [7] relates to enterovirus D68. In words: Antiviral activity against Enterovirus D68 US/KY/14-18953 infected in RD cells assessed as reduction in virus yield by visual inspection method. In kind it is functional, organism-based. The conditions noted are these: Enterovirus D, US/KY/14-18953, RD. The essentials: (§3)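 Cell-based inhibition of virus replication. Vero 76 cells for Coxsackie B3 and poliovirus 1; RD cells for enterovirus 68. Two read-outs: visual scoring of virus yield reduction and neutral red uptake for cytopathic effect. EC50 is reported, and EC90 for some visual values.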

The test system of series [8] is RD. In words: Cytotoxicity against human RD cells by microscopic based visual inspection method. In kind it is cell-based.
Series [9] can be described thus: Selectivity index, ratio of CC50 for human RD cells to EC50 for Enterovirus D68 US/KY/14-18953 strain. The series is classed as toxicity. The essentials: (§4)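 Selectivity index calculated as CC50/EC50, both from the same cell line and the same read-out (visual or neutral red).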
For series [10], the system named is enterovirus D68. Briefly: Antiviral activity against Enterovirus D68 US/KY/14-18953 strain infected in RD cells assessed as reduction in virus-induced cytopathic effect by neutral red uptake assay. The series is classed as functional, organism-based. The note with it: Enterovirus D, US/KY/14-18953, RD. The essentials: as §3
(In general: Protection from cytopathic effect is a common read-out in antiviral testing.)

Series [11] relates to RD. In words: Cytotoxicity against human RD cells by neutral red uptake assay. In kind it is cell-based.
Series [12] in a line: Selectivity index, ratio of CC50 for human RD cells to EC50 for Enterovirus D68 US/KY/14-18953 by neutral red uptake assay. The note with it: read-out: Ratio CC50/EC50. In kind it is toxicity. The essentials:
as §4

The subject of series [13] is Respiratory syncytial virus. Briefly: Antiviral activity against Respiratory syncytial virus. In kind it is functional, organism-based.
Series [14] has as its target 5-hydroxytryptamine receptor 2B (Homo sapiens, UniProt P41595). Briefly: Binding affinity to 5HT2B (unknown origin).
Another series relates to Tacaribe virus. Briefly: Antiviral activity against Tacaribe virus. In kind it is functional, organism-based. The note with it: Mammarenavirus tacaribeense.
The nature of series [15]: Inhibition of capsid protein VP1 in Enterovirus 71. More on the design: species or system Enterovirus A71.
The test system of series [16] is Coxsackievirus. Briefly: Antiviral activity against Coxsackie virus B3 HA 201 933 infected in Vero 76 cells assessed as reduction in virus yield by visual inspection method. In kind it is functional, organism-based. The note with it: B3 HA 201 933, Vero 76. The essentials: as §3
Series [17] concerns Coxsackievirus. Briefly: Antiviral activity against Coxsackie virus B3 HA 201 933 infected in Vero 76 cells assessed as reduction in virus-induced cytopathic effect by neutral red uptake assay. The series is classed as functional, organism-based. The conditions noted are these: B3 HA 201 933, Vero 76. The essentials:
as §3

For series [18], the system named is Poliovirus 1. In words: Antiviral activity against Poliovirus 1 Mahoney infected in monkey Vero 76 cells assessed as reduction in virus yield by visual inspection method. The series is classed as functional, organism-based. The note with it: Enterovirus C. The gist of the method: as §3
Series [19] deals with Poliovirus 1. In words: Antiviral activity against Poliovirus 1 Mahoney infected in monkey Vero 76 cells assessed as reduction in virus-induced cytopathic effect by neutral red uptake assay. In kind it is functional, organism-based. The note with it: Enterovirus C. The essentials:
as §3

Series [20] can be described thus: as §1. In kind it is cell-based. The conditions noted are these: chlorocebus sabaeus, Vero 76 cells.
The nature of series [21]: as §2. In kind it is cell-based. The note with it: chlorocebus sabaeus, Vero 76 cells.
The nature of series [22]: Selectivity index, ratio for CC50 of monkey Vero 76 cells to EC50 for Coxsackie virus B3 HA 201 933 by visual inspection method. The series is classed as toxicity. The note with it: read-out: Ratio CC50/EC50. The essentials: as §4
Series [23] is described as follows: Selectivity index, ratio for CC50 of monkey Vero 76 cells to EC50 for Coxsackie virus B3 HA 201 933 by neutral red uptake assay. The series is classed as toxicity. The note with it: read-out: Ratio CC50/EC50. The gist of the method:
as §4

The nature of series [24]: Selectivity index, ratio of CC50 for monkey Vero 76 cells to EC50 for Poliovirus 1 Mahoney. The series is classed as toxicity. The note with it: read-out: Ratio CC50/EC50. The essentials: as §4
A short description of series [25]: Selectivity index, ratio of CC50 for monkey Vero 76 cells to EC50 for Poliovirus 1 Mahoney by neutral red uptake assay. In kind it is toxicity. The conditions noted are these: read-out: Ratio CC50/EC50. The gist of the method: as §4
Series [26] deals with Enterovirus A71. In words: Antiviral activity against Enterovirus 71. The series is classed as functional, organism-based. The note with it: Enterovirus A.

Structures are written as SMILES. Calls of active or inactive are those of the source. The rule behind the calls is not given here. Some results are limits rather than exact numbers.

5-hydroxytryptamine receptor 2B, sequence (P41595 whole entry): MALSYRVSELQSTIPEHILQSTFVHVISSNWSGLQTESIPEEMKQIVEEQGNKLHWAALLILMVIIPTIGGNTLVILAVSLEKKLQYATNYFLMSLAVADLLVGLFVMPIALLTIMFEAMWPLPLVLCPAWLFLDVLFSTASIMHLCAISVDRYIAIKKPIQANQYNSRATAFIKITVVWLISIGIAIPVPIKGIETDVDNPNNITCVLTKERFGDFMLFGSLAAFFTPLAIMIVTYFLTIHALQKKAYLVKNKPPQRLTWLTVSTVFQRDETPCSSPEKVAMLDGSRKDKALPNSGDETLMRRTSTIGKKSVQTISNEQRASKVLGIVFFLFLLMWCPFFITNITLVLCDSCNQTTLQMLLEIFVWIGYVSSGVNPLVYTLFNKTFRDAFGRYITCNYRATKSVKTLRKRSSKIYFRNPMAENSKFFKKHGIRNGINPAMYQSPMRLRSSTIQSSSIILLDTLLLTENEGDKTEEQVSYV

Broadly, the EC50 is the concentration giving half of the maximal effect. What is called CC50 is the concentration at which the toxic effect on the cells reaches its halfway point. Regarding `CC(C)[C@@H](Nc1nc(Cl)nc2c1ncn2[C@H]1[C@H](O)[C@H](O)[C@]2(CCl)C[C@H]12)C1CC1`, the 50% effective concentration (EC50) in the series with Enterovirus A71 [1] is 4.3 µM; in the series with Enterovirus A71 [3] it was 3.9 µM. For the same compound, the CC50 was 32 µM in the series on Vero 76 [2] and 27 µM in the series on Vero 76 [4]. The results for the selectivity ratio in “in vitro [5]” and in the series “in vitro [6]” were 7.4 and 6.9, respectively.
As to `CC(C)[C@@H](Nc1nc(Cl)nc2c1ncn2[C@H]1[C@H](O)[C@H](O)[C@]2(CN=[N+]=[N-])C[C@H]12)C1CC1`, the EC50 in the series on Enterovirus A71 [1] was 5.3 µM; in the series on Enterovirus A71 [3], 4.8 µM. Besides, the 50% cytotoxic concentration (CC50) in the series on Vero 76 [2] and with Vero 76 [4] was 32 µM each time. In addition, the results for the selectivity ratio in the series “in vitro [5]” and in the series “in vitro [6]” were 6 and 6.7, respectively.
The EC90 is the concentration needed for an effect of 90%. As to `O[C@@H]1[C@H](O)[C@@H]2C[C@@H]2[C@H]1n1cnc2c(NC(C3CC3)C3CC3)nc(Cl)nc21`, the values for the EC50 with Enterovirus A71 [1], in the series on Enterovirus A71 [3] and with enterovirus D68 [10] were 3.6 µM, 3.4 µM and 9.3 µM, respectively. Moreover, the half-maximal cytotoxic concentration (CC50) in the series with Vero 76 [2] is above 100 µM; in the series with Vero 76 [4], 34 µM; in the series on RD [8] it was 41 µM; with RD [11] it was 41 µM. Further, the EC90 in the series on enterovirus D68 [7] was 15 µM. For the same compound, the selectivity ratio is 2.7 in [9] (read-out: Ratio), 4.4 in series [12], above 28 in the series “in vitro [5]” and 10 in the series “in vitro [6]”. Further, in series [13], the outcome was inactive.
For orientation: Ki means the dissociation constant of the complex between target and ligand, obtained from inhibition or displacement. On to `CC(C)[C@@H](Nc1nc(Cl)nc2c1ncn2[C@H]1[C@H](O)[C@H](O)[C@]2(CF)C[C@H]12)C1CC1`, for which the half-maximal cytotoxic concentration (CC50) turned out to be 36 µM in the series on Vero 76 [2], 33 µM in the series on Vero 76 [4], 42 µM in the series on RD [8] and 42 µM with RD [11]. The 50% effective concentration (EC50) in the series with Enterovirus A71 [3] came to 3 µM; in the series with enterovirus D68 [10], 16 µM. The EC90 with enterovirus D68 [7] was found to be 7.7 µM. For the same compound, the selectivity ratio in series [9] (read-out: Ratio) came out at 5.4; in series [12], 2.6; in the series “in vitro [5]”, 10; in “in vitro [6]”, 11. The affinity in series [14], expressed as Ki, was 934 nM.
In the case of `OC[C@@]12C[C@@H]1[C@@H](n1cnc3c(NC(C4CC4)C4CC4)nc(Cl)nc31)[C@H](O)[C@@H]2O`, in the series with Tacaribe virus, the outcome was inactive. Also, the CC50 is above 100 µM in the series on Vero 76 [2] and 68 µM in the series on Vero 76 [4].
Regarding `CC(C)[C@@H](Nc1nc(I)nc2c1ncn2[C@H]1[C@H](O)[C@H](O)[C@]2(CO)C[C@H]12)C1CC1`, the figures for the EC50 in the series on Enterovirus A71 [1] and in the series on Enterovirus A71 [3] were 18 µM and 20 µM, respectively. Further, the cytotoxic concentration (CC50) is 100 µM with Vero 76 [2] and 46 µM with Vero 76 [4]. The same compound yielded an inhibition constant Ki in [14] of 170 nM. Further, the selectivity ratio in the series “in vitro [5]” stood at 5.6; in “in vitro [6]”, 2.3.
Broadly, the IC50 is the concentration that gives 50% inhibition. The compound `CCn1nnc(-c2ccc(OCCC(C)CCN3CCN(c4ccncc4)C3=O)cc2)n1` (configuration not stated) came in with a half-inhibitory concentration (IC50) in [15] of 0.8 nM.
`CC(C)[C@@H](Nc1nc(Cl)nc2c1ncn2[C@H]1[C@H](O)[C@H](O)[C@]2(CO)C[C@H]12)C1CC1`: in the series on Enterovirus A71 [1] (Tainin/4643/98, Vero 76, time 72 hrs), the 90% effect level (EC90) was put at 7.7 µM. The CC50 is 24 µM with Vero 76 [2], 24 µM with Vero 76 [4], above 100 µM with RD [8] and above 100 µM in the series with RD [11]. Also, the concentration giving a half-maximal response (EC50) with Enterovirus A71 [3] worked out at 9.1 µM; in the series on Coxsackievirus [16], 16 µM; with Coxsackievirus [17], 16 µM; with enterovirus D68 [7], 32 µM; in the series with enterovirus D68 [10], 32 µM; in the series on Poliovirus 1 [18] it was 28 µM. For the same compound, the EC50 in the series with Poliovirus 1 [19] came out at 27 µM.
Take `OC[C@@]12C[C@@H]1[C@@H](n1ccc3c(NC(C4CCC4)C4CCC4)nc(Cl)nc31)[C@H](O)[C@@H]2O`: the EC50 in the series with Enterovirus A71 [1] turned out to be 32 µM. Moreover, the CC50 in series [20] is above 100 µM; in series [21], 86 µM. The selectivity ratio was above 3.1 in the series “in vitro [5]” and 3.6 in the series “in vitro [6]”.
Regarding `CC(C)S(=O)(=O)n1c(N)nc2ccc(/C(=N/O)c3ccccc3)cc21` [ENVIROXIME], the concentration giving a half-maximal response (EC50) in the series on Coxsackievirus [16] was below 0.01 µM; in the series with Coxsackievirus [17], below 0.01 µM; in the series on enterovirus D68 [7], 0.032 µM; in the series with enterovirus D68 [10] it was 0.032 µM; in the series on Poliovirus 1 [18], 0.015 µM; in the series with Poliovirus 1 [19], below 0.01 µM. Moreover, the selectivity ratio was above 1000 in series [22]; above 450 in series [23]; 130 in series [9] (read-out: Ratio CC50/EC50); 47 in [12]; above 670 in [24]; above 490 in [25]. The CC50 in the series with RD [8] turned out to be 4.2 µM; in the series on RD [11] it was 1.5 µM.
`OC[C@H]1O[C@@H](n2cnc3c(NCc4cccc(C(F)(F)F)c4)ncnc32)[C@H](O)[C@@H]1O` displayed a concentration giving a half-maximal response (EC50) in the series with Enterovirus A71 [26] of 68 nM.
In the case of `CC(C)[C@@H](Nc1nc(Cl)nc2c1ncn2[C@H]1[C@H](O)[C@H](O)[C@@H]2C[C@@H]21)C1CC1`, the EC50 in the series with Enterovirus A71 [1] is 16 µM; with Enterovirus A71 [3], 12 µM. Further, the 50% cytotoxic concentration (CC50) with Vero 76 [2] and with Vero 76 [4] was above 50 µM throughout. Also, the selectivity ratio was above 3.1 in the series “in vitro [5]” and above 4.2 in the series “in vitro [6]”.
As to `OC[C@@]12C[C@@H]1[C@@H](n1cnc3c(N[C@H](C4CCC4)C4CC4)nc(Cl)nc31)[C@H](O)[C@@H]2O`, the 50% effective concentration (EC50) in the series with Enterovirus A71 [1] was found to be 16 µM; with Enterovirus A71 [3], 9.3 µM. Moreover, the CC50 in the series on Vero 76 [2] was above 50 µM; in the series with Vero 76 [4], 14 µM. In addition, the selectivity ratio in “in vitro [5]” is above 3.1; in “in vitro [6]” it was 1.5.
